Experimental findings from publication PMC8033778 (ACS Pharmacology & Translational Science, 2021) are described below.

The structures appear in SMILES notation.

This data set in a line: In vivo stability of 18F-labeled Tz-derivatives. To be noted: naïve mice, plasma 30 min p.i., radio-TLC, n = 4. Summed up:
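Naïve mice received the 18F-labeled tetrazine. Blood was collected after 30 min and plasma analysed by radio-TLC. Stability is expressed as the fraction (%) of radioactivity corresponding to intact compound (n = 4).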

On to `Cc1nnc(-c2ccc(OCc3cn(CC[18F])nn3)cc2)nn1` [[^18F]5, 3-(4-((1-(2-[18F]Fluoroethyl)-1H-1,2,3-triazol-4-yl)methoxy)phenyl)-6-methyl-1,2,4,5-tetrazine], for which the “in vivo stability (% intact [18F]Tz after 30 min)” value is recorded as 26%.
